Measurements from ChEMBL document CHEMBL3102817, “Mycoleptones A-C and polyketides from the endophyte Mycoleptodiscus indicus” (J Nat Prod, 2014).

Assays:
SF-295 = test: Cytotoxicity against human SF295 cells by colorimetric method; assay type: functional, cell-based
[1] = Cytotoxicity against human HCT8 cells by colorimetric method; assay type: functional, cell-based; settings: HCT-8
PC-3 = test: Cytotoxicity against human PC3 cells by colorimetric method; assay type: functional, cell-based
MDA-MB-435 = test: Cytotoxicity against human MDA-MB-435 cells by colorimetric method; assay type: functional, cell-based
HL-60 = test: Cytotoxicity against human HL60 cells by colorimetric method; assay type: functional, cell-based
[2] = Cytotoxicity against human lymphocytes by colorimetric method; assay type: cell-based; settings: Lymphocyte
Leishmania donovani = test: Antileishmanial activity against Leishmania donovani by AlamarBlue assay; assay type: functional, organism-based
Summary of the method: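 Microplate Alamar Blue (MABA) growth-inhibition assay on *L. donovani*, with amphotericin B and pentamidine as reference drugs.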

Leishmania major = test: Antileishmanial activity against Leishmania major by AlamarBlue assay; assay type: functional; settings: read-out: LD50 (the source's name)

**Q.** Which IC50 (SF-295) does the source give for COc1cc2oc(CO)cc(=O)c2c(O)c1C here?
**A.** > 105 µM

**Q.** And the IC50 [1]?
**A.** > 105 µM

**Q.** And the IC50 (PC-3)?
**A.** > 105 µM

**Q.** And the IC50 (MDA-MB-435)?
**A.** > 105 µM

**Q.** What about the IC50 (HL-60) of the same molecule?
**A.** > 105 µM

**Q.** And the IC50 [2]?
**A.** > 105 µM

**Q.** With CC(=O)O[C@H]1C2=COC(C)=CC2=C(C=O)C(=O)[C@]1(C)OC(C)=O as the molecule, how does the IC50 (SF-295) read?
**A.** 26.3 µM

**Q.** What about the IC50 [1] of the same molecule?
**A.** 13.9 µM

**Q.** What about the IC50 (Leishmania donovani) of the same molecule?
**A.** 59.3 µM

**Q.** And the IC50 (MDA-MB-435)?
**A.** 26.9 µM

**Q.** What about the IC50 (HL-60) of the same molecule?
**A.** 22.1 µM

**Q.** What about the IC50 [2] of the same molecule?
**A.** > 78 µM

**Q.** And the LC50 (Leishmania major)?
**A.** 19.8 µM

**Q.** With COc1cc2oc(C)cc(=O)c2c(O)c1OC [STELLATIN] as the molecule, how does the IC50 (SF-295) read?
**A.** > 105 µM

**Q.** What about the IC50 [1] of the same molecule?
**A.** > 105 µM

**Q.** What about the IC50 (PC-3) of the same molecule?
**A.** 20.5 µM

**Q.** And the IC50 (Leishmania donovani)?
**A.** > 169 µM

**Q.** What about the IC50 (MDA-MB-435) of the same molecule?
**A.** > 105 µM

**Q.** And the IC50 (HL-60)?
**A.** > 105 µM

**Q.** And the IC50 [2]?
**A.** > 105 µM

**Q.** What about the LC50 (Leishmania major) of the same molecule?
**A.** 34.5 µM

**Q.** What does the source list for CC1=CC2=C(CC3=C4C=C(C)OC=C4[C@H](O)[C@@](C)(O)C3=O)C(=O)[C@](C)(O)[C@@H](O)C2=CO1?
**A.** IC50 (SF-295): > 58 µM; IC50 [1]: > 58 µM; IC50 (PC-3): 10 µM; IC50 (Leishmania donovani): > 93.4 µM; IC50 (MDA-MB-435): > 58 µM; IC50 (HL-60): > 58 µM; IC50 [2]: > 58 µM; LC50 (Leishmania major): 28.5 µM

**Q.** With C[C@@H]1[C@H](O)[C@@H](C)/C=C/C=C/C=C/C=C/C=C/C=C/C=C/[C@H](O[C@@H]2O[C@H](C)[C@@H](O)[C@H](N)[C@@H]2O)C[C@@H]2O[C@](O)(C[C@@H](O)C[C@@H](O)[C@H](O)CC[C@@H](O)C[C@@H](O)CC(=O)O[C@H]1C)C[C@H](O)[C@H]2C(=O)O [AMPHOTERICIN B] as the molecule, how does the IC50 (Leishmania donovani) read?
**A.** 0.14 µM

**Q.** With COc1cccc2c1C(=O)c1c(O)c3c(c(O)c1C2=O)C[C@@](O)(C(=O)CO)C[C@@H]3O[C@H]1C[C@H](N)[C@H](O)[C@H](C)O1 [DOXORUBICIN] as the molecule, how does the IC50 (SF-295) read?
**A.** 0.7 µM

**Q.** And the IC50 (PC-3)?
**A.** 0.41 µM

**Q.** What about the IC50 (MDA-MB-435) of the same molecule?
**A.** 1.51 µM

**Q.** What about the IC50 [2] of the same molecule?
**A.** 0.7 µM

**Q.** For CN[C@@H]1[C@@H](O)[C@@H](O[C@@H]2[C@@H](O)[C@H](O[C@H]3O[C@H]([C@@H](C)O)[C@@H](O)[C@H](O)[C@H]3N)[C@@H](N)C[C@H]2N)OC[C@]1(C)O [GENETICIN], which LC50 (Leishmania major) is on record?
**A.** 3.43 µM

**Q.** What does the source list for CC1=CC2=C(Cc3c(O)c(C)c4c(c3O)C(=O)OC(C)C4)C(=O)[C@](C)(O)[C@@H](O)C2=CO1 (stereo partly drawn)?
**A.** IC50 (SF-295): > 58 µM; IC50 [1]: > 58 µM; IC50 (PC-3): 7.1 µM; IC50 (MDA-MB-435): > 58 µM; IC50 (HL-60): > 58 µM; IC50 [2]: > 58 µM; LC50 (Leishmania major): 21.7 µM

**Q.** Which IC50 (SF-295) does the source give for COc1cc2oc(C)cc(=O)c2c(O)c1C here?
**A.** > 113 µM

**Q.** And the IC50 [1]?
**A.** > 113 µM

**Q.** What about the IC50 (PC-3) of the same molecule?
**A.** > 113 µM

**Q.** What about the IC50 (Leishmania donovani) of the same molecule?
**A.** > 181 µM

**Q.** What about the IC50 (MDA-MB-435) of the same molecule?
**A.** > 113 µM

**Q.** What about the IC50 (HL-60) of the same molecule?
**A.** > 113 µM

**Q.** And the IC50 [2]?
**A.** > 113 µM

**Q.** And the LC50 (Leishmania major)?
**A.** 39.9 µM

**Q.** With CC1=CC2=C(C=O)C(=O)[C@](C)(O)[C@@H](O)C2=CO1 as the molecule, how does the IC50 (SF-295) read?
**A.** 28 µM

**Q.** And the IC50 [1]?
**A.** 12.9 µM

**Q.** What about the IC50 (Leishmania donovani) of the same molecule?
**A.** 80.5 µM

**Q.** What about the IC50 (MDA-MB-435) of the same molecule?
**A.** 34.3 µM

**Q.** And the IC50 (HL-60)?
**A.** 38.8 µM

**Q.** And the IC50 [2]?
**A.** > 113 µM

**Q.** What about the LC50 (Leishmania major) of the same molecule?
**A.** 20.5 µM

**Q.** Which results are given for CC(=O)O[C@H]1C2=COC(C)=CC2=C(CC2=C3C=C(C)OC=C3[C@H](OC(C)=O)[C@@](C)(OC(C)=O)C2=O)C(=O)[C@]1(C)OC(C)=O?
**A.** IC50 (SF-295): > 42 µM; IC50 [1]: > 42 µM; IC50 (PC-3): 33.3 µM; IC50 (MDA-MB-435): > 42 µM; IC50 (HL-60): > 42 µM; IC50 [2]: > 42 µM
